Published values pooled from the literature.
Lines come from different studies, so protocols differ.
Cell line: MCF7
Observed: cell growth or viability

`COc1cc2c(OC)nc3c4cc5c(cc4cc(OC(C)=O)c3c2cc1OC)OCO5` gave a GI50 of 4.5 µM (MTT).
`CC1(C)CC[C@]2(C)CC[C@]3(C)[C@H]4CC=C5[C@@H](CC[C@H](O)C5(C)C)[C@]4(C)CC[C@@]3(C)[C@@H]2C1` gave an IC50 of 28.4 µM (WST-1).
For `O=C(Nc1ccccc1OS(=O)(=O)c1ccc(F)cc1)c1ccc2ncccc2c1`, the viability was 85.6% (MTT; 100 µM; 24 h).
`C=C(C)[C@H](CC=C(C)C)Cc1c(O)cc(OC)c(C(=O)/C=C/c2ccc(O)cc2O)c1O` has an IC50 of 23 µM (MTT).
`COc1cccc2c1C(=O)c1c(O)c3c(c(O)c1C2=O)C[C@@](O)(C(=O)CO)C[C@@H]3O[C@H]1C[C@H](N)[C@H](O)[C@H](C)O1` has a viability of 11.8% (MTT; 10 µM; 24 h).
With `CC(C)(C)CC(C)(C)Nc1c(-c2cccc(C#N)c2)nc2ncccn12` the viability was 73.6% (MTT; 25 µM; 48 h).
`COc1cc(O)c(CC=C(C)C)c2c1C(=O)CC(c1ccc(O)cc1)O2` (stereo not drawn) gave an IC50 of > 100 µM (MTT; 48 h).
`COc1ccc(-c2nc3ncccn3c2NC(C)(C)CC(C)(C)C)cc1O` has a viability of 65.3% (MTT; 25 µM; 48 h).
With `O=c1[nH]cc(F)c(=O)[nH]1` the CC50 was 641 µM (crystal violet; 72 h).
The IC50 of `COC(=O)[C@]1(O)C[C@@H](O)[C@@H](O)[C@H](OC(=O)/C=C/c2ccc(O)c(O)c2)C1` is reported as 10.2 µM (WST-1).
`COc1cc2c(OC)nc3c4cc5c(cc4cc(OCCN4CCC(N6CCCCC6)CC4)c3c2cc1OC)OCO5` has a GI50 of 12 µM (MTT).
With `COc1cccc2c1C(=O)c1c(O)c3c(c(O)c1C2=O)C[C@@](O)(C(=O)CO)C[C@@H]3O[C@H]1C[C@H](N)[C@H](O)[C@H](C)O1` the IC50 was 0.8 µM (MTT; 48 h).
For `CC(C)(C)CC(C)(C)Nc1c(-c2cccnc2)nc2ncccn12`, the viability was 93.9% (MTT; 25 µM; 48 h).
`C/C=C(/C)C(=O)O[C@@H]1[C@H](OC(C)=O)c2c(ccc3ccc(=O)oc23)OC1(C)C` has an IC50 of 39.1 µM (WST-1).
For `C=C(C)[C@H](CC=C(C)C)Cc1c(O)cc(O)c2c1O[C@H](c1ccccc1O)CC2=O`, the IC50 was 21.3 µM (MTT; 48 h).
